What is called inhibition in vivo is the relative decrease from the control value, in per cent. What is called IC50 is the concentration that gives 50% inhibition.

This is an account of results in ChEMBL document CHEMBL2396601, “Synthesis and antiprotozoal activity of dicationic m-terphenyl and 1,3-dipyridylbenzene derivatives” (J Med Chem, 2013).

The subject of data set [1] is Leishmania donovani. The experiment in a line: Antiprotozoal activity against Leishmania donovani promastigotes infected in BALB/c mouse assessed as inhibition of liver parasitemia at 10 mg/kg, po qd for 5 days. Type of data set: functional. The following applies: 120 h. The gist of the method: (§1)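 L. donovani-infected BALB/c mice dosed daily for 5 days, 30 mg/kg ip or 10 mg/kg orally, depending on line.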

Data set [2] can be described thus: Selectivity index, ratio of IC50 for rat L6 cells to IC50 for Leishmania amazonensis. The class given is toxicity, cell-based. The following applies: read-out: Ratio IC50. The gist of the method: (§2)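 Selectivity index is IC50 against L6 rat myoblast cells divided by IC50 against the named parasite.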
In data set [3] the test system is Trypanosoma brucei rhodesiense. The data set is described as follows: Antiprotozoal activity against Trypanosoma brucei rhodesiense STIB900 after 72 hrs by Alamar Blue assay. The class given is functional, organism-based. The note with it: Trypanosoma brucei, STIB900, 72 h. Put shortly:
(§3)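 Uses T. b. rhodesiense STIB900, T. cruzi Tulahuen C2C4 LacZ intracellular amastigotes, or L6 rat myoblasts depending on line.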
(In general: Alamar Blue is a resazurin reagent that responds to reducing activity.)

Data set [4] deals with Plasmodium falciparum. The data set is described as follows: Antiprotozoal activity against chloroquine-resistant Plasmodium falciparum K1 after 48 hrs by [3H]-hypoxanthine incorporation assay. Type of data set: functional, organism-based. The following applies: Plasmodium falciparum, K1.
Data set [5] deals with Trypanosoma cruzi. The experiment in a line: Antiprotozoal activity against intracellular amastigote form of Trypanosoma cruzi Tulahuen C2C4 expressing LacZ infected in rat L6 cells after 48 hrs. The class given is functional, organism-based. The following applies: Tulahuen C2C4, L6, 48 h. Put shortly:
as §3

Data set [6] can be described thus: Selectivity index, ratio of IC50 for rat L6 cells to IC50 for Plasmodium falciparum K1. The note with it: L6 cells, read-out: Ratio IC50. The class given is toxicity, cell-based. The gist of the method:
as §2

Data set [7] concerns Leishmania donovani. The experiment in a line: Antiprotozoal activity against Leishmania donovani promastigotes infected in BALB/c mouse assessed as inhibition of liver parasitemia at 30 mg/kg, ip qd for 5 days. The note with it: 120 h, route intraperitoneal. Type of data set: functional. Put shortly: as §1
Data set [8] in a line: Selectivity index, ratio of IC50 for rat L6 cells to IC50 for Trypanosoma brucei rhodesiense STIB900. Type of data set: toxicity, cell-based. The following applies: L6 cells, read-out: Ratio IC50. The gist of the method: as §2
Data set [9] is described as follows: Selectivity index, ratio of IC50 for rat L6 cells to IC50 for Trypanosoma cruzi Tulahuen C2C4. Type of data set: toxicity, cell-based. The note with it: read-out: Ratio IC50. The gist of the method:
as §2

Data set [10] relates to Leishmania amazonensis. The data set is described as follows: Antiprotozoal activity against intracellular amastigote form of Leishmania amazonensis infected in CD1 mouse macrophages after 72 hrs by […]. Type of data set: functional, organism-based.
In data set [11] the test system is L6. The data set is described as follows: Cytotoxicity against rat L6 cells after 72 hrs by Alamar Blue assay. The class given is cell-based. The note with it: L6, 72 h. The gist of the method:
as §3

In data set [12] the test system is Mus musculus. The experiment in a line: Toxicity in BALB/c mouse assessed as mortality at 30 mg/kg, ip qd for 5 days. The following applies: in vivo, 120 h. Also noted: dose 30 mg/kg, route intraperitoneal. Type of data set: organism-based.

Consider `CCCCCCCCCCCCCCCCOP(=O)([O-])OCC[N+](C)(C)C` [MILTEFOSINE], for which the inhibition in vivo at 10 mg/kg in data set [1] was found to be 96%.

In the case of `Cl.Cl.Cl.N=C(Nc1ccc(-c2cc(Cl)cc(-c3cccc(NC(=N)c4ccccn4)c3)c2)cc1)c1ccccn1`, the selectivity ratio in data set [2] came out at 13; in data set [6] it was 12; in [8], 24; in [9], 2. For the same compound, the IC50 in data set [3] was 109 nM; in [4] it was 219 nM; in data set [5], 1540 nM; in data set [10] it was 211 nM; in [11] it was 2640 nM. For the same compound, the inhibition in vivo at 30 mg/kg in [7] is 23%. In addition, the Activity entry in data set [12] is listed as “Non-toxic”.
